Results pooled from the literature.
Lines come from different studies, so protocols differ.
Target: Mitogen-activated protein kinase kinase kinase 11 (MAP3K11, Homo sapiens, UniProt Q16584)
Observed: enzyme activity
Mode: inhibitor

Cc1nn(CC(F)(F)F)cc1Nc1ncc(C2CC2)c(NCCc2c[nH]cn2)n1  remaining activity (radiometric; 1 µM): 91%
FC(F)c1nc2ccccc2n1-c1nc(N2CCOCC2)nc(N2CCOCC2)n1  remaining activity (10 µM): 97%
CC(C)(C)c1nc2c(s1)c1nc(N)ncc1c1ccc(NS(=O)(=O)c3c(F)cccc3F)c(F)c12  remaining activity (radiometric; 1 µM): 22%
CC(C)(O)[C@H]1CC[C@H](Nc2ccc3ncc(-c4cccc(C(F)(F)F)c4)n3n2)CC1  remaining activity (1 µM): 68.9%
COc1cc(Nc2cnc(C#N)c(O[C@H](C)CN(C)C)n2)ncc1-c1cnn(C)c1  remaining activity (radiometric; 10 µM): 69%
Cc1ccc(C(=O)Nc2ccc(CN3CCN(C)CC3)c(C(F)(F)F)c2)cc1C#Cc1cnc2cccnn12  remaining activity (23.5 nM): 98%
O=C(Nc1cccc(Nc2ncc(Br)c(NCCc3cnc[nH]3)n2)c1)N1CCCC1  remaining activity (radiometric; 1 µM): 2%
Cc1sc(C(=O)NC2COC2)cc1-n1cc(NC(=O)Nc2c(F)cccc2Cl)cn1  remaining activity (10 µM): 90.7%
Brc1cnc(Nc2cccc(CN3CCOCC3)c2)nc1NCCc1c[nH]cn1  remaining activity (radiometric; 1 µM): 2%
Oc1cccc(-c2nc(N3CCOCC3)c3oc4ncccc4c3n2)c1  remaining activity (10 µM): 57%
O=C(Nc1cnn(-c2csc(C(=O)NC3COC3)c2)c1)Nc1ccccc1Cl  remaining activity (5 µM): 93.5%
